Source: PMC13170702 (Nuclear medicine and biology, 2025)

Experiment: organ radiation dose estimates, both OLINDA software versions
Format: in vivo, human
Outline: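 Per-participant organ doses from OLINDA 1.1 (ICRP-60) and 2.0 (ICRP-103) were pooled by sex as mean ± SD (n = 4 per sex), in mGy/MBq; effective dose in mSv/MBq. Males and females were compared at p < 0.05. Kidney dose per MBq was related to injected activity and benchmarked against FDA 21CFR361 single-study limits (30 mSv whole body; 50 mGy other organs).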

[1] = range of sex means from both software versions

With `COC(=O)[C@@H](N)CC(=O)Nc1ccc2c(c1)Cc1cc([18F])ccc1-2` [[^18F]RP-115, methyl N^4-(7-[^18F]fluoro-9H-fluoren-2-yl)asparaginate] the “kidney dose per injected activity used for the limit” value (0.237 mGy/MBq × 211 MBq = 50 mGy) was 0.237 mGy/MBq, the “renal estimated radiation dose” value (Males 1–2 and Female 2, 289–355 MBq given) was over 50 mSv and the “ratio of estimated kidney dose to radioactivity given” value (Males 1–2 and Female 4) was over 0.21 mGy/MBq. For the same compound, the critical organ (highest mean absorbed dose, primary route of elimination) was “kidneys”, the “estimated absorbed doses, remaining organs and tissues and Effective dose” value (organs other than kidneys, liver, small intestine) was under 0.035 mGy/MBq and the kidneys mean absorbed estimated radiation dose [1] was 0.142 to 0.214 mGy/MBq. For the same compound, the liver mean absorbed dose [1] was 0.0392 to 0.0449 mGy/MBq.
